These results are taken from ChEMBL document CHEMBL1122206, “Use of adenine nucleotide derivatives to assess the potential of exo-active-site-directed reagents as species- or isozyme-specific enzyme inactivators. 5. Interactions of adenosine 5'-triphosphate derivatives with rat pyruvate kinases, Escherichia coli thymidine kinase, and yeast and rat …” (1982).

The nature of experiment [1]: (§1) Extent of inactivation caused by the compound was reported. The format is functional.
The species entered for a further experiment is Rattus norvegicus. Put plainly: Compound was tested for the affinity to Rat pyruvate kinase relative to the normal substrate. Affinity is expressed as KM (ATP or ADP)/ Ki of inhibitor. The class given is functional.
The target of experiment [2] is T1, Hexokinase-2 (Rattus norvegicus) (UniProt P27881).
T1 sequence (whole entry): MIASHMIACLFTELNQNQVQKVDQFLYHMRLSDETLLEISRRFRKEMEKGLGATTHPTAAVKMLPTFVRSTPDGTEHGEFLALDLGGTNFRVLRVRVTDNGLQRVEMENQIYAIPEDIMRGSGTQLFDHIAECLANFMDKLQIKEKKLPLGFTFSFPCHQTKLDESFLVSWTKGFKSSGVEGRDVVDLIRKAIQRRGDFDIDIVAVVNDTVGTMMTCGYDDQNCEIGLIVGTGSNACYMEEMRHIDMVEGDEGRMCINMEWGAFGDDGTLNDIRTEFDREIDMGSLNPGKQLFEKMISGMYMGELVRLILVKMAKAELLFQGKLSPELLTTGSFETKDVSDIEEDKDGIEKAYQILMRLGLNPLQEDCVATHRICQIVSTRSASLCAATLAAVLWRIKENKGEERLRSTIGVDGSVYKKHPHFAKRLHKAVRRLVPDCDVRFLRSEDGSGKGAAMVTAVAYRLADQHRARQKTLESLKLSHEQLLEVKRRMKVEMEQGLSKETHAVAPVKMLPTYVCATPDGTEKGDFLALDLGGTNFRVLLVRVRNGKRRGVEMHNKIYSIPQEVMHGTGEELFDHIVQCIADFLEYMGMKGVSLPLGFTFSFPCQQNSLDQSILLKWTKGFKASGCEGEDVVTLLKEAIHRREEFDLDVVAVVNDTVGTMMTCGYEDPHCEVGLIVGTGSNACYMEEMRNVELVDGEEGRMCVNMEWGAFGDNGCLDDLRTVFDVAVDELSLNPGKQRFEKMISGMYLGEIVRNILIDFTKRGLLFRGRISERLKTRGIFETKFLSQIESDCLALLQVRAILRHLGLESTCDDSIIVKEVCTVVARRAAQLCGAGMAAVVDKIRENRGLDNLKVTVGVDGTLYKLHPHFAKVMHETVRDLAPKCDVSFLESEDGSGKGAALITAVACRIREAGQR
Description: Time dependent inhibition of hexokinase 2 activity after 6 h, at 5 mM compound.

The target of experiment [3] is T1, Hexokinase-2 (Rattus norvegicus). Put plainly: Substrate activity against Rat hexokinase II as 1:1 Mg complex at 5.0 mM. In short, it runs like this:
(§2)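 Hexokinase activity read at 22 °C as A340 change, coupled to glucose-6-phosphate dehydrogenase, in 0.05 M Tris-HCl pH 7.6 with 6.6 mM MgCl2, 10 mM α-D-glucose and 0.93 mM NADP. Donor was 5.0 mM MgATP derivative (1:1 Mg complex) in place of ATP. Yeast HK was isoelectric-focused. Rat HK I and III came from electrofocused liver extract, HK II from dialysed muscle extract.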

The target in experiment [4] is Thymidine kinase (Escherichia coli) (UniProt P23331). Put plainly: Compound was tested for the lose of thymidine kinase activity after 6 hr, at 0 degrees celsius, with 10 mM ATP derivative. values were expressed in percent.
Chain of Thymidine kinase (Escherichia coli) (P23331 whole entry, looked up): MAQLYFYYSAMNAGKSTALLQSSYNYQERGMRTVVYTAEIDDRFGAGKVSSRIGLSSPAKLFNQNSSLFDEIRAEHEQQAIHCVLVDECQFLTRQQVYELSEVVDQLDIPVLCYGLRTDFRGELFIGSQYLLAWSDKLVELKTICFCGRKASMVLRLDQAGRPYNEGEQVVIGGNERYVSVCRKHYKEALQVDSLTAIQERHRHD
Experiment [5] addresses T2, Hexokinase-3 (Rattus norvegicus) (UniProt P27926).
T2 sequence (whole entry): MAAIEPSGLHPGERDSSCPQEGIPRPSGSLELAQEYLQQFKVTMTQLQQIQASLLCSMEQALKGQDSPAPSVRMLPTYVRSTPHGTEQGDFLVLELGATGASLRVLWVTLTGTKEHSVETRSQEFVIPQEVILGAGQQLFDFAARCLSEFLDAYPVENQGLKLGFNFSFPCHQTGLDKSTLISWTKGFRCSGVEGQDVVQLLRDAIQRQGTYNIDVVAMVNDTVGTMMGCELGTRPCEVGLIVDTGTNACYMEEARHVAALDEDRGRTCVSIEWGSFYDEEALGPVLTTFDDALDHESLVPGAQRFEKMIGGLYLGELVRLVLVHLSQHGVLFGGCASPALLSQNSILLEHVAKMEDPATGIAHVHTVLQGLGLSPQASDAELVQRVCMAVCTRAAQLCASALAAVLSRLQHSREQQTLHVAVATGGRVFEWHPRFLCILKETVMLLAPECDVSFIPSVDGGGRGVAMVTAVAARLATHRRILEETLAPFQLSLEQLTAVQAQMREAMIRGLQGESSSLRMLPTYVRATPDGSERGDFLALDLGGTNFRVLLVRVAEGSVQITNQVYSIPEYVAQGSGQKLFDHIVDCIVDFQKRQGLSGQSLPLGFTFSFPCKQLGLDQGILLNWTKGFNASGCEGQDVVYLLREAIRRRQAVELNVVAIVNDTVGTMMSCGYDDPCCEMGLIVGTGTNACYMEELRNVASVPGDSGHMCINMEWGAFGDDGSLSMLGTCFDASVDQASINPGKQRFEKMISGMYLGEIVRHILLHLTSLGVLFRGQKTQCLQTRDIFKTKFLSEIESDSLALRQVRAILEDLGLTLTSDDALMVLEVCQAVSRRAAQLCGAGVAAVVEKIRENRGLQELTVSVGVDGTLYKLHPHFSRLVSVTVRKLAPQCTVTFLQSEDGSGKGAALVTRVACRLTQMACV
Put plainly: Time dependent inhibition of Hexokinase type III activity after 6 h, at 22 degrees celsius, at 5 mM.

The target in experiment [6] is T2, Hexokinase-3 (Rattus norvegicus). Put plainly: Substrate activity for rat hexokinase III as 1:1 Mg complex at 5.0 mM. In short, it runs like this:
as §2

In experiment [7] the target is T3, Hexokinase-1 (Rattus norvegicus) (UniProt P05708).
T3 sequence (whole entry): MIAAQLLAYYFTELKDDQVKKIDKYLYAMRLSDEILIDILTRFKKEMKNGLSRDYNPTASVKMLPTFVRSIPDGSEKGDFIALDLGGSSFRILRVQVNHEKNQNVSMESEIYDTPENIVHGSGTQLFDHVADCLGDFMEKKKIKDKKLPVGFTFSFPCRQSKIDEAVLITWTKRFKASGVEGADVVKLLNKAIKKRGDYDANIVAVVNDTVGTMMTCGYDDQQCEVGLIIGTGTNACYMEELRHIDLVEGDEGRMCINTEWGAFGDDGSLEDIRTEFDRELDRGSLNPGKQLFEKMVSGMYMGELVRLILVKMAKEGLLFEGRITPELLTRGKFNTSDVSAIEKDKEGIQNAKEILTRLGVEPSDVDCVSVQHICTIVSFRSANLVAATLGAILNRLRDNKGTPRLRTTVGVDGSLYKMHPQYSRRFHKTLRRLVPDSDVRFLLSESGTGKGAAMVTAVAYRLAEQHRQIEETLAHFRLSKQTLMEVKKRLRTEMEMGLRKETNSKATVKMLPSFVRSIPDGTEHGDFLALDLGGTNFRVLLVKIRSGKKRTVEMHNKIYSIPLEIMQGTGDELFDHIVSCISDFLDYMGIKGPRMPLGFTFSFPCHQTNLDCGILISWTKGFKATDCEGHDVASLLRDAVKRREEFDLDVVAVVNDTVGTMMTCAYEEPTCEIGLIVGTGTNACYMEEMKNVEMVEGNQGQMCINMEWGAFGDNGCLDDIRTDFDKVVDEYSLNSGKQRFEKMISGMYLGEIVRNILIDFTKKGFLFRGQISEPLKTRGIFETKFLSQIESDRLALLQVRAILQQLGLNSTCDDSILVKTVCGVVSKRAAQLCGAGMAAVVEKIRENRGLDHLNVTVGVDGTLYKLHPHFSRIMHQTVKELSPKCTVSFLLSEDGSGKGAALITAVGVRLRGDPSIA
Description: Substrate activity for rat hexokinase I as 1:1 Mg complex at 5.0 mM. In short, it runs like this: as §2

Experiment [8] relates to Saccharomyces cerevisiae. Description: Substrate activity against yeast hexokinase as 1:1 Mg complexes at 5.0 mM. In short, it runs like this:
as §2

In experiment [9] the test system is Saccharomyces cerevisiae. Description: Time dependent inhibition of hexokinase activity after 6 hr, at 22 degrees celsius, with 5 mM ATP derivative in yeast.
The target in experiment [10] is T3, Hexokinase-1 (Rattus norvegicus). Put plainly: Time dependent inhibition of Hexokinase type I activity after 6 h, at 22 degrees celsius, at 5 mM compound.
The target of experiment [11] is Thymidine kinase (Escherichia coli) (UniProt P23331). Description: Compound was tested for the initial inhibition of thymidine kinase by 1.4 mM compound in the presence of 5.7 mM ATP in Escherichia coli.
A short description of experiment [12]: Compound was tested for substrate constants with yeast hexokinase. Maximal velocity Vmax was reported. In short, it runs like this:
(§3)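 Hexokinase KM and Vmax taken from linear double-reciprocal plots of initial velocity vs. nucleotide level. Assays at 22 °C, coupled to glucose-6-phosphate dehydrogenase (A340), in 0.05 M Tris-HCl pH 7.6 with 6.6 mM MgCl2, 10 mM glucose and 0.93 mM NADP. Yeast HK was isoelectric-focused. Rat HK I and III came from liver, HK II from muscle (male Sprague-Dawley).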

Experiment [13] can be described thus: Compound was tested for substrate constants with rat hexokinase. Maximal velocity Vmax was reported. In short, it runs like this: as §3
The nature of experiment [14]: Substrate concentration for half maximal velocity was reported for rat hexokinase II. In short, it runs like this:
(§4)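 Coupled glucose-6-phosphate dehydrogenase/NADP assay: A340 rate at 22 °C in 0.05 M Tris-HCl pH 7.6 with 6.6 mM MgCl2, 10 mM α-D-glucose and 0.93 mM NADP, nucleotide varied. KM was taken from linear double-reciprocal plots. Rat HK I and III came from electrofocused, dialysed liver extract, HK II from dialysed muscle extract, and yeast HK was isoelectric-focused.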

The nature of experiment [15]: Substrate concentration for half maximal velocity was reported for rat hexokinase I. In short, it runs like this:
as §4

The nature of experiment [16]: Substrate concentration for half maximal velocity was reported for yeast hexokinase. In short, it runs like this:
as §4

Experiment [17] in a line: Substrate concentration for half maximal velocity was reported for rat hexokinase III. In short, it runs like this: as §4
Experiment [18] can be described thus: Compound was tested for the affinity relative to the normal substrate. Affinity is expressed as KM (ATP or ADP)/ Ki of inhibitor.
Experiment [19] is described as follows: as §1.
Experiment [20] can be described thus: Tested for the velocity of 2.8 mM compound relative to that of 2.8 mM MgATP in the assay. In short, it runs like this:
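E. coli TK substrate test. 0.5 h after adding inhibitor, the mixture was diluted to 2.8 mM derivative in thymidine assay medium without ATP and with 1.42 mM MnCl2. Incubated 15 min at 37 °C, in the linear range. [14C]TMP formed was compared with that from 2.8 mM ATP under the same conditions.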

Molecules are shown by their SMILES. “And” between values parts separate entries of the source, which are not always exact repeats. Identical values can stand only once. Where only a bound is given, the exact number is not on record here.

For the compound `O=C(CI)NCCCCCCCCNc1ncnc2c1ncn2[C@@H]1O[C@H](COP(=O)(O)OP(=O)(O)OP(=O)(O)O)[C@@H](O)[C@H]1O`, the Inactivation in experiment [1] is above 90%. This compound came in with a Relative affinity in the experiment filed under Rattus norvegicus of 0.011. Besides, the inhibition stood at 41% in experiment [2]; 0% in [4]; 47% in experiment [5]; 30% with Saccharomyces cerevisiae [9]; 35% in experiment [10]; 19% in experiment [11]. Further, the Relative velocity in experiment [3] was 1.26; in [6], 2.81; in experiment [7], 1.79; in the experiment on Saccharomyces cerevisiae [8], 1.82.
For `CN(CCCN(C)C(=O)CCCCNc1ncnc2c1ncn2[C@@H]1O[C@H](COP(=O)(O)OP(=O)(O)OP(=O)(O)O)[C@@H](O)[C@H]1O)C(=O)CCCCNC(=O)OCc1ccccc1`, the Vmax in [12] was 75%; in experiment [13], 45% and 35% and 23%. Moreover, the Km turned out to be 270 µM in [14], 180 µM in [15], 320 µM in experiment [16] and 100 µM in experiment [17].
In experiment [18], `CN(CCCCN(C)c1ncnc2c1ncn2[C@@H]1O[C@H](COP(=O)(O)OP(=O)(O)OP(=O)(O)O)[C@@H](O)[C@H]1O)C(=O)CCCCCNC(=O)CI` gave a Relative affinity of 0.56. The inhibition in experiment [2] came out at 0%; in [4], 53%; in experiment [5], 0%; in experiment [10], 0%; in experiment [11], 11%. The Relative inactivation in experiment [19] is above 80. For the same compound, the Velocity in experiment [20] is above 13%.
